These results are taken from article PMC9762201 (Current Research in Pharmacology and Drug Discovery, 2022).

“Also recorded” adds a separate entry of the source.

The target in data set [1] is T1, α1A-AR (Homo sapiens, UniProt P35348).
T1 sequence (P35348 1-466): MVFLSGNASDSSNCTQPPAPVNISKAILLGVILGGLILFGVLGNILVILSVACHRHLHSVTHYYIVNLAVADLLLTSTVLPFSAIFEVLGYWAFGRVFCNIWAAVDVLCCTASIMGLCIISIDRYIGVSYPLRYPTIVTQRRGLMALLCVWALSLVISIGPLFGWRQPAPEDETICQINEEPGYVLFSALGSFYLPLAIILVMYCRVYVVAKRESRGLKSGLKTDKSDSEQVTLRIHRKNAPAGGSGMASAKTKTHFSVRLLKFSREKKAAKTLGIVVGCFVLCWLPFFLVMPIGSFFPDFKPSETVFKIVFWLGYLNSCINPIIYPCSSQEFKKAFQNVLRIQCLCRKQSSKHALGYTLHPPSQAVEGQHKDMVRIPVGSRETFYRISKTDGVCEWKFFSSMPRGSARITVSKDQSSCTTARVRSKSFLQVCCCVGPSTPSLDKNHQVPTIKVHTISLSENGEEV
Type of data set: binding.

In data set [2] the test system is α1B-AR. Type of data set: binding. Conditions: 0.5 mM GTP.
In data set [3] the target is T2, α1D-AR (Homo sapiens, UniProt P25100).
T2 sequence (P25100 1-572): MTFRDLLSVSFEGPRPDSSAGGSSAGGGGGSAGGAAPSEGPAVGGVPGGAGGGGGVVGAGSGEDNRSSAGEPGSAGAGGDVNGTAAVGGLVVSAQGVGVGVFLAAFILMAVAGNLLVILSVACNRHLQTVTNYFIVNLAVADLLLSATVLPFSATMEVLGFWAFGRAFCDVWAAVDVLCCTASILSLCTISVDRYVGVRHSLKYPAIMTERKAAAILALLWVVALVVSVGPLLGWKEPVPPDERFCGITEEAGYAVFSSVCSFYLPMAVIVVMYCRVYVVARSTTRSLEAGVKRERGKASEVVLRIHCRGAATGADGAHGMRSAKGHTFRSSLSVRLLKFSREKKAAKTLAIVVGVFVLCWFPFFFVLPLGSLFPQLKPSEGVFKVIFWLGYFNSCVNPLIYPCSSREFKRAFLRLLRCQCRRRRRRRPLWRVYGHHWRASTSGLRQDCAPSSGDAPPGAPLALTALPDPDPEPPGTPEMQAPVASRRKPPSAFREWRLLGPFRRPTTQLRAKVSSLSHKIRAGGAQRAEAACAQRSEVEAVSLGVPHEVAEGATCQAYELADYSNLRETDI
In kind it is binding.

In a further data set the target is T3, α2A-AR (Homo sapiens, UniProt P08913).
T3 sequence (P08913 1-465): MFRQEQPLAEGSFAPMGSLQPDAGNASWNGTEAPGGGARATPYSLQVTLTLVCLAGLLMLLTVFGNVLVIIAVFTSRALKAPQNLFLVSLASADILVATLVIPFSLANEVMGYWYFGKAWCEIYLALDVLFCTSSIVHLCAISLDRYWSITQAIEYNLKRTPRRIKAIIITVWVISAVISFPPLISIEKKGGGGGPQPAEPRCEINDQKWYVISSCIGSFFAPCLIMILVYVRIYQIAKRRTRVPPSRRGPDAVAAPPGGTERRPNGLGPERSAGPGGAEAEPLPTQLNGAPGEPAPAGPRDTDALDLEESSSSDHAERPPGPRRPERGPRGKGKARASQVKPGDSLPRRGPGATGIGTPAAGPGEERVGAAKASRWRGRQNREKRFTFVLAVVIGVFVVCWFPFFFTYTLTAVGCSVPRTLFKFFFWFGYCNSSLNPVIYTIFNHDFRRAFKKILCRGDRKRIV
Type of data set: binding. The settings on record: Cos-1 membranes.

The next data set has as its target 5-HT7A (Homo sapiens, UniProt P34969). Kind of data set: Psychoactive Drug Screening program GPCR binding screen, 5-HT7A.
In data set [4] the test system is α1A-AR. As to the kind of experiment: cAMP assay and PAM assay in Rat-1 fibroblasts expressing α1A-AR. In kind it is cell-based. In general terms: Changes in cAMP serve as a functional read-out for many G protein-coupled receptors.
The subject of data set [5] is α1B-AR. As to the kind of experiment: cAMP assay in Rat-1 fibroblasts expressing α1B-AR. Type of data set: cell-based. The settings on record: Cmpd-3 10^−7 to 10^−5 M. In a few lines: (§1)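 Rat-1 fibroblasts expressing one α1-AR subtype were plated serum-free at about 2.4 x 10^4 cells/well and rested overnight. They were preincubated 2 h at 37 °C with 10 μM propranolol, 0.1 μM rauwolscine and test compound. IBMX (100–200 μM) and NE or Epi were then added for 2 h, either as an agonist dose-response or at a fixed 10^-4 M. Cells were extracted in 0.1 M HCl for 20 min at RT, centrifuged at 1000 g, and cAMP was measured by EIA.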

Data set [6] addresses T2, α1D-AR. As to the kind of experiment: cAMP assay in Rat-1 fibroblasts expressing α1D-AR. Type of data set: cell-based. Conditions: Cmpd-3 10^−6, 10^−5 M. In a few lines:
as §1

The target of data set [7] is T1, α1A-AR. Kind of data set: Total inositol phosphate assay in Rat-1 fibroblasts expressing α1A-AR. In kind it is cell-based.
Data set [8] has as its system α1B-AR. As to the kind of experiment: Total inositol phosphate assay, cells expressing α1B-AR. In kind it is cell-based. Conditions: data not shown. The method, boiled down:
(§2)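 Cells expressing a single α1-AR subtype were seeded in DMEM at about 5 x 10^4 cells/well and rested overnight at 37 °C. They were labelled overnight with 3H-inositol, washed, and placed in serum-free DMEM with 10 mM LiCl (final) for 1 h. NE or Epi (one dose per well) plus test compound at one or several concentrations were added for 1 h at 37 °C. Total inositol phosphates were measured by anion-exchange chromatography.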

Data set [9] deals with T2, α1D-AR. Kind of data set: Total inositol phosphate assay, cells expressing α1D-AR. Type of data set: cell-based. Conditions: data not shown. The method, boiled down:
as §2

Data set [10] deals with phosphorylation of CREB at Ser133. Kind of data set: p-CREB. Type of data set: cell-based. Conditions: 10^−8 M; NE 10^−4 M; propranolol and rauwolscine present.
Data set [11] has as its target T1, α1A-AR. As to the kind of experiment: 3H-NE binding potentiation, membranes from Rat-1 fibroblasts expressing α1A-AR.
For data set [12] the following is noted: 2.6 mg/kg, q.d., PO; 3 or 6 months of dosing; 3XTG mice; ref Perez, 2021b; cited from earlier work.
A further data set deals with 3XTG mice. Conditions: 2.6 mg/kg, q.d., PO, 3 or 6 months, ref Perez, 2021b; cited from earlier work.
The mark [13] stands for this setting: compound 10^−5 M, absence of GTP, 125I-HEAT.

Sequence of 5-HT7A (P34969 1-445 isoform P34969-2): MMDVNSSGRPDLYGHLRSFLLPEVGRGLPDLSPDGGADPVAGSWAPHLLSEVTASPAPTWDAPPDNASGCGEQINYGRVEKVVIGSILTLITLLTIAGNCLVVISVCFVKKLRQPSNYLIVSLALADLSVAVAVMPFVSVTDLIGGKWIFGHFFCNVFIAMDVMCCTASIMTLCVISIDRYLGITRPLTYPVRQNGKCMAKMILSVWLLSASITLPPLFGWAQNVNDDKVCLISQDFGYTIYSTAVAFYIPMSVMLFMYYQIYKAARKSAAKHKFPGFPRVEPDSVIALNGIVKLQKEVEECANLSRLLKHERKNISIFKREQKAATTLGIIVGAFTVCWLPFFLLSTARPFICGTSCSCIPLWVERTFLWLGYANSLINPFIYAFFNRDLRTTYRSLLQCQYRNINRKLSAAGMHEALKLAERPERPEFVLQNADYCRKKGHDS

The Ki is a measure of affinity in units of concentration, obtained from inhibition or displacement. A lower Ki goes with tighter binding. Broadly, the EC50 is the midpoint of the concentration-response curve. With `CC(C)Cc1c(OCC2=NCCN2)cccc1N(C)S(C)(=O)=O.Cl` [Cmpd-3, N-(3-((4,5-Dihydro-1H-imidazol-2-yl)methoxy)-2-isobutylphenyl)-N-methylmethanesulfonamide hydrochloride], the “extent of inhibition of 125I-HEAT binding at α1A-AR” value on α1A-AR [1] (0.5 mM GTP) is listed as “could not fully inhibit; also recorded: incomplete inhibition”. The “fraction of receptor in the high affinity state of NE in presence of compound” value at α1A-AR [1] (compound 10^−5 M, absence of GTP) is 55%. On α1A-AR [1] (setting [13]), the “effect on NE binding at α1A-AR” value is on record as “stabilizes the high affinity binding site of NE” and the “effect on binding profile of Epi at α1A-AR” value is reported as “no effect”. Also, the “binding at α1B-AR (125I-HEAT competition)” value with α1B-AR [2] is listed as “did not display any binding; also recorded: does not bind”. The compound also displayed a Ki on α1D-AR [3] of 30 µM. The “difference in binding selectivity between the α1-AR subtypes” value at α1D-AR [3] (α1A-AR versus α1B-/α1D-AR) is reported as 1000 fold. The “extent of inhibition of 3H-RX821002 binding at α2A-AR” value on α2A-AR was “fully inhibited”. Further, the affinity on 5-HT7A, expressed as Ki, was 6 µM. In the data set with α1A-AR [4] (Epi dose-response, propranolol and rauwolscine present), the “effect on Epi-mediated cAMP response at α1A-AR” value was “did not affect”. For the same compound, in the data set on α1A-AR [4] (NE 10^−4 M held constant, compound dose-response), the “PAM activity (NE-mediated cAMP potentiation, PAM assay)” value is “display PAM effect”. Besides, the “effect on NE-mediated cAMP response at α1A-AR” value in the data set with α1A-AR [4] (NE dose-response, propranolol and rauwolscine present) was “potentiated; also recorded: increases the Emax”. Besides, in the data set with α1A-AR [4] (compound alone, dose-response), the “intrinsic (basal) agonist activity, cAMP” value is listed as “cannot stimulate; also recorded: do not show any basal activity”. Further, the “effect on NE or Epi-mediated cAMP response at α1B-AR” value with α1B-AR [5] is “no effect; also recorded: does not change the potency or the Emax”. Besides, at α1D-AR [6], the “effect on NE or Epi-mediated cAMP response at α1D-AR” value is recorded as “no effect; also recorded: does not change the potency or the Emax”. Further, at α1A-AR [7], the “effect on Epi-mediated inositol phosphate signal at α1A-AR” value is given as “no effect; also recorded: does not affect” and the “effect on NE-mediated inositol phosphate signal at α1A-AR” value is “no effect; also recorded: does not affect”. Moreover, the “intrinsic (basal) agonist activity, inositol phosphate” value at α1A-AR [7] (compound alone, dose-response) is on record as “cannot stimulate; also recorded: do not show any basal activity”. In addition, the “effect on NE or Epi-mediated IP signal at α1B-AR” value with α1B-AR [8] is “no effect”. Also, the “effect on NE or Epi-mediated IP signal at α1D-AR” value on α1D-AR [9] is reported as “no effect”. In addition, the “effect on NE-mediated p-CREB levels” value in [10] is reported as “significantly potentiated; also recorded: increases”. Further, the EC50 at α1A-AR [11] was 0.0001 µM. In addition, the “effect on systolic blood pressure” value in data set [12] is reported as “failed to change”. For the same compound, the “effect on long-term potentiation and cognitive behavior” value in the data set on 3XTG mice is “statistically increased”.
